Values after ≈ are worked out from the molar mass of the structure shown.
Key:
Assay type in all cases: functional
[1] = tested on: Syncephalastrum racemosum; assay: Antifungal activity against Syncephalastrum racemosum RCMB 05922 assessed as inhibition zone at 5 mg/ml after 48 hrs; details: RCMB 05922, 48 h, read-out: IZ
Streptococcus pneumoniae [2] = assay: Antimicrobial activity against Streptococcus pneumoniae RCMB 010010 assessed as inhibition zone at 5 mg/ml after 24 hrs; details: RCMB 010010, 24 h, read-out: IZ
Method in brief: (§1)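 Agar diffusion on nutrient agar seeded with 10^6 CFU/mL bacteria. Filter-paper disks were loaded with 100 µL of a 5 mg/mL compound solution in DMF, with a DMF-only control. Incubation was 37 °C for 24 h. Inhibition zone in mm (mean ± SD, triplicate plates) was measured beyond the 6 mm diameter.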

[3] = tested on: Staphylococcus epidermidis; assay: Antimicrobial activity against Staphylococcus epidermidis RCMB 010024 assessed as absence of turbidity after 24 hrs; details: RCMB 010024, 24 h
Method in brief: (§2)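 Broth microdilution in Müller–Hinton broth. DMF stocks at 1000 µg/mL were diluted in broth to give twofold serial dilutions over 500–0.007 µg/mL. Bacterial inoculum was about 10^6 CFU/mL in 96-well plates, sealed and incubated at 37 °C for 24 h in a humid chamber. MIC was taken as the lowest concentration with no visible turbidity. DMF and uninoculated-medium controls were included. Only compounds giving zones >10 mm were tested.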

Bacillus subtilis [4] = assay: Antimicrobial activity against Bacillis subtilis RCMB 010067 assessed as absence of turbidity after 24 hrs; details: RCMB 010067, 24 h; method in brief: as §2
Klebsiella pneumoniae [5] = assay: Antimicrobial activity against Klebsiella pneumoniae RCMB 010093 assessed as absence of turbidity after 24 hrs; details: RCMB 010093, 24 h; method in brief: as §2
Aspergillus fumigatus [6] = assay: Antifungal activity against Aspergillus fumigatus RCMB 02568 assessed as absence of turbidity after 48 hrs; details: RCMB 02568, 48 h
Method in brief: as §2, with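 “Sabouraud liquid medium.” for “Müller–Hinton broth.”, “Fungal” for “Bacterial”, “10^4” for “10^6”, “25” for “37”, “48” for “24”, “included.” for “included. Only compounds giving zones >10 mm were tested.”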

Bacillus subtilis [7] = assay: Antimicrobial activity against Bacillis subtilis RCMB 010067 assessed as inhibition zone at 5 mg/ml after 24 hrs; details: RCMB 010067, 24 h, read-out: IZ; method in brief: as §1
Aspergillus fumigatus [8] = assay: Antifungal activity against Aspergillus fumigatus RCMB 02568 assessed as inhibition zone at 5 mg/ml after 48 hrs; details: RCMB 02568, 48 h, read-out: IZ
Method in brief: (§3)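 Disk diffusion on nutrient agar seeded with 10^4 CFU/mL fungus. Sterile filter-paper disks carried 100 µL of a 5 mg/mL DMF solution, and DMF alone served as control. Plates were incubated at 25 °C for 48 h. Mean inhibition zone in mm ± SD was read beyond the 6 mm diameter, in triplicate.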

Streptococcus pneumoniae [9] = assay: Antimicrobial activity against Streptococcus pneumoniae RCMB 010010 assessed as absence of turbidity after 24 hrs; details: RCMB 010010, 24 h; method in brief: as §2
Geotrichum candidum [10] = assay: Antifungal activity against Geotrichum candidum RCMB 05097 assessed as inhibition zone at 5 mg/ml after 48 hrs; details: RCMB 05097, 48 h, read-out: IZ; method in brief: as §3
Escherichia coli [11] = assay: Antimicrobial activity against Escherichia coli RCMB 010052 assessed as absence of turbidity after 24 hrs; details: RCMB 010052, 24 h; method in brief: as §2
[12] = tested on: Syncephalastrum racemosum; assay: Antifungal activity against Syncephalastrum racemosum RCMB 05922 assessed as absence of turbidity after 48 hrs; details: RCMB 05922, 48 h
[13] = tested on: Staphylococcus epidermidis; assay: Antimicrobial activity against Staphylococcus epidermidis RCMB 010024 assessed as inhibition zone at 5 mg/ml after 24 hrs; details: RCMB 010024, 24 h, read-out: IZ; method in brief: as §1
Klebsiella pneumoniae [14] = assay: Antimicrobial activity against Klebsiella pneumoniae RCMB 010093 assessed as inhibition zone at 5 mg/ml after 24 hrs; details: RCMB 010093, 24 h, read-out: IZ; method in brief: as §1
Geotrichum candidum [15] = assay: Antifungal activity against Geotrichum candidum RCMB 05097 assessed as absence of turbidity after 48 hrs; details: RCMB 05097, 48 h
Method in brief: as §2, with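 “Sabouraud liquid medium.” for “Müller–Hinton broth.”, “Fungal” for “Bacterial”, “10^4” for “10^6”, “25” for “37”, “48” for “24”, “included.” for “included. Only compounds giving zones >10 mm were tested.”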

Escherichia coli [16] = assay: Antimicrobial activity against Escherichia coli RCMB 010052 assessed as inhibition zone at 5 mg/ml after 24 hrs; details: RCMB 010052, 24 h, read-out: IZ; method in brief: as §1

| Compound | zone of inhibition at 5000 µg/mL [1] [mm] | zone of inhibition at 5000 µg/mL (Streptococcus pneumoniae [2]) [mm] | MIC [3] [µg/mL] | MIC (Bacillus subtilis [4]) [µg/mL] | MIC (Klebsiella pneumoniae [5]) [µg/mL] | MIC (Aspergillus fumigatus [6]) [µg/mL] | zone of inhibition at 5000 µg/mL (Bacillus subtilis [7]) [mm] | zone of inhibition at 5000 µg/mL (Aspergillus fumigatus [8]) [mm] | MIC (Streptococcus pneumoniae [9]) [µg/mL] | zone of inhibition at 5000 µg/mL (Geotrichum candidum [10]) [mm] | MIC (Escherichia coli [11]) [µg/mL] | MIC [12] [µg/mL] | zone of inhibition at 5000 µg/mL [13] [mm] | zone of inhibition at 5000 µg/mL (Klebsiella pneumoniae [14]) [mm] | MIC (Geotrichum candidum [15]) [µg/mL] | zone of inhibition at 5000 µg/mL (Escherichia coli [16]) [mm] |
| --- | --- | --- | --- | --- | --- | --- | --- | --- | --- | --- | --- | --- | --- | --- | --- | --- |
| COc1ccc(N/N=C(\C#N)C(=O)Nc2ccc(S(=O)(=O)Nc3onc(C)c3C)cc2)cc1 | 18.6 | 17.3 | 1.95 (≈ 4.16 µM) | 0.98 (≈ 2.09 µM) | 1.95 (≈ 4.16 µM) | 31.2 (≈ 66.7 µM) | 21.2 | 16.3 | 15.6 (≈ 33.4 µM) | 19.8 | 31.2 (≈ 66.7 µM) | 3.9 (≈ 8.32 µM) | 20.2 | 20.2 | 1.95 (≈ 4.16 µM) | 15.9 |
| C[C@@H]1[C@H](O)[C@@H](C)/C=C/C=C/C=C/C=C/C=C/C=C/C=C/[C@H](O[C@@H]2O[C@H](C)[C@@H](O)[C@H](N)[C@@H]2O)C[C@@H]2O[C@](O)(C[C@@H](O)C[C@@H](O)[C@H](O)CC[C@@H](O)C[C@@H](O)CC(=O)O[C@H]1C)C[C@H](O)[C@H]2C(=O)O [AMPHOTERICIN B] | 19.7 |  |  |  |  | 0.12 (≈ 0.13 µM) |  | 23.7 |  | 28.7 |  | 7.81 (≈ 8.45 µM) |  |  | 0.007 (≈ 0.00758 µM) |  |
| Cc1noc(NS(=O)(=O)c2ccc(NC(=O)/C(C#N)=N/Nc3ccccc3)cc2)c1C | 17.3 | 15.5 | 1.95 (≈ 4.45 µM) | 7.81 (≈ 17.8 µM) | 3.9 (≈ 8.89 µM) | 15.6 (≈ 35.6 µM) | 18.4 | 16.5 | 62.5 (≈ 143 µM) | 17.8 | 125 (≈ 285 µM) | 15.6 (≈ 35.6 µM) | 19.8 | 19.1 | 7.81 (≈ 17.8 µM) | 13.5 |
| Cc1noc(NS(=O)(=O)c2ccc(NC(=O)/C(C#N)=C/c3ccco3)cc2)c1C | 12.1 | 16.9 | 31.2 (≈ 75.8 µM) | 15.6 (≈ 37.9 µM) | 0.12 (≈ 0.291 µM) | 125 (≈ 303 µM) | 17.4 | 13.9 | 15.6 (≈ 37.9 µM) | 14.6 | 0.12 (≈ 0.291 µM) | 500 (≈ 1210 µM) | 16.2 | 15 | 62.5 (≈ 152 µM) | 14.9 |
| Cc1noc(NS(=O)(=O)c2ccc(N)cc2)c1C [SULFISOXAZOLE] | 13.2 | 19.6 | 7.81 (≈ 29.2 µM) | 0.98 (≈ 3.67 µM) | 7.81 (≈ 29.2 µM) | 62.5 (≈ 234 µM) | 20.8 | 15.1 | 1.95 (≈ 7.29 µM) | 16.8 | 62.5 (≈ 234 µM) | 125 (≈ 468 µM) | 17.5 | 18.2 | 15.6 (≈ 58.5 µM) | 15.2 |
| Cc1noc(NS(=O)(=O)c2ccc(NC(=O)/C(C#N)=C/N(C)C)cc2)c1C | 21.1 | 20 | 7.81 (≈ 20.1 µM) | 0.98 (≈ 2.52 µM) | 15.6 (≈ 40.1 µM) | 7.81 (≈ 20.1 µM) | 21.4 | 18.3 | 1.95 (≈ 5.01 µM) | 21.3 | 31.2 (≈ 80.2 µM) | 0.98 (≈ 2.52 µM) | 18.2 | 17.1 | 0.98 (≈ 2.52 µM) | 16.3 |
| Cc1noc(NS(=O)(=O)c2ccc(NC(=O)c3c(Nc4ccccc4)sc(C#N)c3N)cc2)c1C | 15.2 | 15.2 | 125 (≈ 246 µM) | 15.6 (≈ 30.7 µM) | 125 (≈ 246 µM) | 31.2 (≈ 61.4 µM) | 17.4 | 16.3 | 62.5 (≈ 123 µM) | 17.3 | 500 (≈ 983 µM) | 62.5 (≈ 123 µM) | 14.2 | 13.6 | 15.6 (≈ 30.7 µM) | 11.2 |

Reference: ChEMBL document CHEMBL3351454, “Design, synthesis, antimicrobial evaluation and molecular docking studies of some new thiophene, pyrazole and pyridone derivatives bearing sulfisoxazole moiety” (2014)
